What follows are molecules tested against Transcription factor Jun (Homo sapiens, UniProt P05412) (assay: Inhibition of AP1 expressed in HEK293 cells assessed as inhibition of PMA-induced transcriptional activation treated 24 hrs before PMA challenge by luciferase reporter gene assay).
Summary of the method: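 Six-point dose response […] and rising in ½-log steps, screened as in the primary reporter assay. IC50 calculated from the dose-response data.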

Transcription factor Jun, sequence (P05412 whole entry): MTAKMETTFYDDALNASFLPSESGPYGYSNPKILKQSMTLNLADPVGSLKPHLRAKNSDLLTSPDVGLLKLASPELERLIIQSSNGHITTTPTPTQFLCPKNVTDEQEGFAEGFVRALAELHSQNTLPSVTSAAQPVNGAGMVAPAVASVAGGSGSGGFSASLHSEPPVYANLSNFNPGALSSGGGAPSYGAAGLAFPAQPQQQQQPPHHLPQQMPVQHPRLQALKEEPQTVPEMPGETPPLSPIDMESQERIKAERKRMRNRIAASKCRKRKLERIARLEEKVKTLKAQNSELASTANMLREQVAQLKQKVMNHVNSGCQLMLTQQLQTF

Structure (SMILES) | IC50 [µM]
CNc1nc(C)c(-c2nc3ccccc3c(=O)n2-c2ccc(Cl)cc2)s1 [3-(4-Chloro-phenyl)-2-(4-methyl-2-methylamino-thiazol-5-yl)-3H-quinazolin-4-one] | 3
O=c1c2ccccc2nc(-c2sc(Nc3ccc(Cl)cc3)nc2-c2ccccc2)n1-c1ccc(Cl)cc1 [3-(4-Chloro-phenyl)-2-[2-(4-chloro-phenylamino)-4-phenyl-thiazol-5-yl]-3H-quinazolin-4-one] | 4.3
CCOC(=O)Nc1nc(C)c(-c2nc3ccccc3c(=O)n2-c2ccc(Cl)cc2)s1 [{5-[3-(4-Chloro-phenyl)-4-oxo-3,4-dihydro-quinazolin-2-yl]-4-methyl-thiazol-2-yl}-carbamic acid ethyl ester] | 10

The next lines start with the values.

IC50 [µM] | Structure (SMILES)
14 | COc1ccc(-n2c(-c3sc(Nc4ccc(Cl)cc4)nc3-c3ccccc3)nc3ccccc3c2=O)cc1 [2-[2-(4-Chloro-phenylamino)-4-phenyl-thiazol-5-yl]-3-(4-methoxy-phenyl)-3H quinazolin-4-one]
> 500 | CNc1nc(-c2ccccc2)c(-c2nc3ccccc3c(=O)n2-c2ccc(Cl)cc2)s1 [3-(4-Chloro-phenyl)-2-(2-methylamino-4-phenyl-thiazol-5-yl)-3H-quinazolin-4-one]
5.7 | CCOC(=O)Nc1nc(-c2ccccc2)c(-c2nc3ccccc3c(=O)n2-c2ccccc2)s1 [[5-(4-Oxo-3-phenyl-3,4-dihydro-quinazolin-2-yl)-4-phenylthiazol-2-yl]-carbamic acid ethyl ester]
